From ChEMBL document CHEMBL5244263, “Studies on fragment-based design of allosteric inhibitors of human factor XIa” (Bioorg Med Chem, 2020)
Activity calls are given as the source filed them. The rule behind the calls is not given here.

Experiments:
[1] = target: T1, Coagulation factor XI (Homo sapiens, UniProt P03951); assay: Inhibition of human FXIa using S-2366 as chromogenic substrate preincubated with enzyme for 10 mins followed by substrate addition by spectrophotometric analysis
[2] = target: T1, Coagulation factor XI; assay: Inhibition of human FXIa using S-2366 as chromogenic substrate preincubated with enzyme for 10 mins followed by substrate addition by spectrophotometric analysis relative to control; set-up: concentration or dose not given beside the values
Procedure, shortened: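 hFXIa (0.765 nM final) preincubated with inhibitor or reference solution for 10 min at 37 °C in pH 7.4 buffer (50 mM Tris-HCl, 150 mM NaCl, 0.1% PEG8000, 0.02% Tween80). S-2366 (345 μM final) then added, and residual activity read on a microplate reader.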

[3] = target: Prothrombin (Homo sapiens) (UniProt P00734); assay: Inhibition of human thrombin at 500 uM by chromogenic substrate hydrolysis assay
[4] = target: T2, Coagulation factor VII (Homo sapiens) (UniProt P08709); assay: Inhibition of FVIIa (unknown origin) at 500 uM by chromogenic substrate hydrolysis assay
T2 sequence (whole entry): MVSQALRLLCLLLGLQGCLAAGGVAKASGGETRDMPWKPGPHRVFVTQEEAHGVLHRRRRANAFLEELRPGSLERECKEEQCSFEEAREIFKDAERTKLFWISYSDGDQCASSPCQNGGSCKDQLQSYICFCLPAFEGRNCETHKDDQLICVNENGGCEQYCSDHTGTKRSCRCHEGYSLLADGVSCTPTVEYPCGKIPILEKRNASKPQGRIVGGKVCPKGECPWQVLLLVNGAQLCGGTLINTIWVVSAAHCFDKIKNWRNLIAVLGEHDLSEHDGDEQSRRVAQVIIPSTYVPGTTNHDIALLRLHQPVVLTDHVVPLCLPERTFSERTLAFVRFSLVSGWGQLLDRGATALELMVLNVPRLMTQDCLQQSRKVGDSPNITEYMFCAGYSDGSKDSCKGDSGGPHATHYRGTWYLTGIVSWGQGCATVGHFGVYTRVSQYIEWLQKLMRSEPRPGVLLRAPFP

[5] = target: Coagulation factor IX (Homo sapiens) (UniProt P00740); assay: Inhibition of human FIXa at 500 uM by chromogenic substrate hydrolysis assay
Chain of Coagulation factor IX (Homo sapiens) (P00740 47-191 limits assumed): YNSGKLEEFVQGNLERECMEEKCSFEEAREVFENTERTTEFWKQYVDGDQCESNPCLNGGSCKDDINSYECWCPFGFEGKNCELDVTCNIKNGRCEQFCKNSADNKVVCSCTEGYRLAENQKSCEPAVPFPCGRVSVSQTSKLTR
Chain of Coagulation factor IX (Homo sapiens) (P00740 227-461 limits assumed): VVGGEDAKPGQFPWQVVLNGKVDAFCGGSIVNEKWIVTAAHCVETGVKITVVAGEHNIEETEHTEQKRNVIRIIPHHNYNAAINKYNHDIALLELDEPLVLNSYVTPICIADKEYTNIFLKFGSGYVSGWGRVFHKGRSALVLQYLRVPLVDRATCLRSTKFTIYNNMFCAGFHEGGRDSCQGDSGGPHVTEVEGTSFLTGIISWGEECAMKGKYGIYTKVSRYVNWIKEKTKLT

[6] = target: Coagulation factor X (Homo sapiens) (UniProt P00742); assay: Inhibition of human FXa using methoxycarbonyl-D-cyclohexylglycyl-Gly-Arg-p-nitroanilide as substrate at 500 uM by chromogenic substrate hydrolysis assay
Chain of Coagulation factor X (Homo sapiens) (P00742 41-179 limits assumed): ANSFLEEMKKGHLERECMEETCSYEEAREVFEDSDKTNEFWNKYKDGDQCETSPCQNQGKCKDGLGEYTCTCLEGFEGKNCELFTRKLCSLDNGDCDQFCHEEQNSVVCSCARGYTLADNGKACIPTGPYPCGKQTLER
Chain of Coagulation factor X (Homo sapiens) (P00742 235-488 limits assumed): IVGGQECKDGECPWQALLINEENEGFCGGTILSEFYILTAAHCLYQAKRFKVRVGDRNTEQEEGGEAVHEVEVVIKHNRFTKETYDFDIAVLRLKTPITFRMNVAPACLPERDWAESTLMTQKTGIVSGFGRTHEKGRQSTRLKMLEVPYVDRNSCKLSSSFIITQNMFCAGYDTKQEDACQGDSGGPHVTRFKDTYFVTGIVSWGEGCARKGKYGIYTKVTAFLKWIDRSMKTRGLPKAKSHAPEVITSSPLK

[7] = target: Plasma kallikrein (Homo sapiens) (UniProt P03952); assay: Inhibition of Kallikrein in human plasma at 500 uM by chromogenic substrate hydrolysis assay; format: cell-free
Chain of Plasma kallikrein (Homo sapiens) (P03952 20-390 limits assumed): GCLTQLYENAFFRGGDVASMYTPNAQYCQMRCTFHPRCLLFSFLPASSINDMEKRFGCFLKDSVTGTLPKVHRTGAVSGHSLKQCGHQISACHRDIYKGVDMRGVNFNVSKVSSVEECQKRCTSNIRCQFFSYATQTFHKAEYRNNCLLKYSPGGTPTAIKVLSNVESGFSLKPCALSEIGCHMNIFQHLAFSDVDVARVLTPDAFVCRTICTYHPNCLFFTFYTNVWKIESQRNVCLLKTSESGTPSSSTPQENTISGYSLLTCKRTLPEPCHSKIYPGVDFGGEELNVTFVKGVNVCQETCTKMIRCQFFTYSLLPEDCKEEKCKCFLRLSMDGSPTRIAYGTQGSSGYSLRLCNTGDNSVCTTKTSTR
Chain of Plasma kallikrein (Homo sapiens) (P03952 391-638 limits assumed): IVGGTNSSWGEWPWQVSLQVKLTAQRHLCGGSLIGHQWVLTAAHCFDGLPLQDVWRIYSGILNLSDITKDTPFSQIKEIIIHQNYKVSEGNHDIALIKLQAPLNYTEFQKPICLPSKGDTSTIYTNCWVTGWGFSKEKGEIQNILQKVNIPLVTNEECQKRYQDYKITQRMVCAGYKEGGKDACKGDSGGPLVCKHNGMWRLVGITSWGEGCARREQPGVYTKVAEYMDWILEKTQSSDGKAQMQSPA

[8] = species: Bos taurus; assay: Inhibition of bovine trypsin using S-2222 as chromogenic substrate at 500 uM by chromogenic substrate hydrolysis assay
[9] = target: Chymotrypsinogen A (Bos taurus) (UniProt P00766); assay: Inhibition of bovine alpha-chymotrypsin at 500 uM by chromogenic substrate hydrolysis assay
[10] = species: Homo sapiens; assay: Selectivity for inhibition of human FXIa over human thrombin
[11] = species: Homo sapiens; assay: Selectivity for inhibition of human FXIa over FVIIa (unknown origin)
[12] = species: Homo sapiens; assay: Selectivity for inhibition of human FXIa over human FIXa
[13] = species: Homo sapiens; assay: Selectivity for inhibition of human FXIa over human FXa
[14] = species: Homo sapiens; assay: Selectivity for inhibition of human FXIa over Kallikrein in human plasma; format: cell-free
[15] = Selectivity for inhibition of human FXIa over bovine trypsin
[16] = Selectivity for inhibition of human FXIa over bovine alpha-chymotrypsin

T1 sequence (P03951 19-387 limits assumed): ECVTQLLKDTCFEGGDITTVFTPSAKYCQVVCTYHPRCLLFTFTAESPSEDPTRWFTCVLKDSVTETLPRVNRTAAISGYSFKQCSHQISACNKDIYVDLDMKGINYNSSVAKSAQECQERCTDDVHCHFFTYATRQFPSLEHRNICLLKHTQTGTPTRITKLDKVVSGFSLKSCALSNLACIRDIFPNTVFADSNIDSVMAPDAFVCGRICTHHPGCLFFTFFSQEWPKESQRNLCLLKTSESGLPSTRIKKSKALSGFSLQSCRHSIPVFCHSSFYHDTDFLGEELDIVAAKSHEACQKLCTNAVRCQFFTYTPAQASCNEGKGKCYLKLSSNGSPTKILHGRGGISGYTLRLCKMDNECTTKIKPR
T1 sequence (P03951 388-625 limits assumed): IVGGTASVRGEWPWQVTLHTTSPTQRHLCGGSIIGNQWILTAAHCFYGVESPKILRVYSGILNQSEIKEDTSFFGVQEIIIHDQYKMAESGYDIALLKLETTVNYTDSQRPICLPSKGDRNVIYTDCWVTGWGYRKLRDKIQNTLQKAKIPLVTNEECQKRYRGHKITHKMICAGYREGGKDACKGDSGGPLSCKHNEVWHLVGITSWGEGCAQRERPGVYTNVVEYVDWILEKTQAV

| SMILES | inhibition [2] [%] | Selectivity ratio [10] | Selectivity ratio [11] | Selectivity ratio [12] | Selectivity ratio [13] | Selectivity ratio [14] | Selectivity ratio [15] | Selectivity ratio [16] | IC50 [1] [µM] | inhibition [3] | inhibition [4] | inhibition [5] | inhibition [6] | inhibition [7] | inhibition [8] | inhibition [9] |
| --- | --- | --- | --- | --- | --- | --- | --- | --- | --- | --- | --- | --- | --- | --- | --- | --- |
| O=c1c(OS(=O)(=O)O)c(-c2ccc(OS(=O)(=O)O)c(OS(=O)(=O)O)c2)oc2cc(OS(=O)(=O)O)cc(OCc3cn(CCCCCCCCCn4c(-c5ccc(OS(=O)(=O)O)cc5)nc5ccccc5c4=O)nn3)c12 |  |  |  |  |  |  |  |  | 37 | inactive | inactive | inactive | inactive | inactive | inactive | inactive |
| O=c1c(OS(=O)(=O)O)c(-c2ccc(OS(=O)(=O)O)c(OS(=O)(=O)O)c2)oc2cc(OS(=O)(=O)O)cc(OCc3cn(CCCCCCCCCCn4c(-c5ccc(OS(=O)(=O)O)cc5)nc5ccccc5c4=O)nn3)c12 |  |  |  |  |  |  |  |  | 51 | inactive | inactive | inactive | inactive | inactive | inactive | inactive |
| O=c1c(OS(=O)(=O)O)c(-c2ccc(OS(=O)(=O)O)c(OS(=O)(=O)O)c2)oc2cc(OS(=O)(=O)O)cc(OCc3cn(CCCCCCCCn4c(-c5ccc(OS(=O)(=O)O)cc5)nc5ccccc5c4=O)nn3)c12 |  |  |  |  |  |  |  |  | 133 | inactive | inactive | inactive | inactive | inactive | inactive | inactive |
| O=c1c2ccccc2nc(-c2ccc(OS(=O)(=O)O)cc2)n1CCCCCCCCCCCn1cc(Cn2c(-c3ccc(OS(=O)(=O)O)cc3)nc3ccccc3c2=O)nn1 | 98 | > 63 | > 63 | > 63 | > 63 | > 63 | > 63 | > 63 | 30 | inactive | inactive | inactive | inactive | inactive | inactive | inactive |
| O=c1c2ccccc2nc(-c2ccc(OS(=O)(=O)O)cc2)n1CCCCCCCCCCCCn1cc(Cn2c(-c3ccc(OS(=O)(=O)O)cc3)nc3ccccc3c2=O)nn1 | 112 | > 63 | > 63 | > 63 | > 63 | > 63 | > 63 | > 63 | 35 | inactive | inactive | inactive | inactive | inactive | inactive | inactive |
| O=c1c2ccccc2nc(-c2ccc(OS(=O)(=O)O)cc2)n1CCCCCCCCCn1cc(Cn2c(-c3ccc(OS(=O)(=O)O)cc3)nc3ccccc3c2=O)nn1 | 100 | > 63 | > 63 | > 63 | > 63 | > 63 | > 63 | > 63 | 34 | inactive | inactive | inactive | inactive | inactive | inactive | inactive |
| O=c1c(OS(=O)(=O)O)c(-c2ccc(OS(=O)(=O)O)c(OS(=O)(=O)O)c2)oc2cc(OS(=O)(=O)O)cc(OCc3cn(CCCCCCCn4c(-c5ccc(OS(=O)(=O)O)cc5)nc5ccccc5c4=O)nn3)c12 |  |  |  |  |  |  |  |  | 139 | inactive | inactive | inactive | inactive | inactive | inactive | inactive |

Further lines, with some results ahead:

| inhibition [2] [%] | Selectivity ratio [10] | Selectivity ratio [11] | Selectivity ratio [12] | Selectivity ratio [13] | Selectivity ratio [14] | Selectivity ratio [15] | Selectivity ratio [16] | SMILES | IC50 [1] [µM] | inhibition [3] | inhibition [4] | inhibition [5] | inhibition [6] | inhibition [7] | inhibition [8] | inhibition [9] |
| --- | --- | --- | --- | --- | --- | --- | --- | --- | --- | --- | --- | --- | --- | --- | --- | --- |
| 96 | > 63 | > 63 | > 63 | > 63 | > 63 | > 63 | > 63 | O=c1c2ccccc2nc(-c2cccc(OS(=O)(=O)O)c2)n1CCCCCn1c(-c2cccc(OS(=O)(=O)O)c2)nc2ccccc2c1=O | 89 | inactive | inactive | inactive | inactive | inactive | inactive | inactive |
| 81 | > 63 | > 63 | > 63 | > 63 | > 63 | > 63 | > 63 | O=c1c2ccccc2nc(-c2ccc(OS(=O)(=O)O)cc2)n1CCCCCCCCn1c(-c2ccc(OS(=O)(=O)O)cc2)nc2ccccc2c1=O | 20 | inactive | inactive | inactive | inactive | inactive | inactive | inactive |
| 93 | > 63 | > 63 | > 63 | > 63 | > 63 | > 63 | > 63 | O=c1c2ccccc2nc(-c2cccc(OS(=O)(=O)O)c2)n1Cc1ccccc1Cn1c(-c2cccc(OS(=O)(=O)O)c2)nc2ccccc2c1=O | 94 | inactive | inactive | inactive | inactive | inactive | inactive | inactive |
| 87 | > 63 | > 63 | > 63 | > 63 | > 63 | > 63 | > 63 | O=c1c2ccccc2nc(-c2ccc(OS(=O)(=O)O)cc2)n1CCCCCCn1c(-c2ccc(OS(=O)(=O)O)cc2)nc2ccccc2c1=O | 34 | inactive | inactive | inactive | inactive | inactive | inactive | inactive |
| 95 | > 63 | > 63 | > 63 | > 63 | > 63 | > 63 | > 63 | COc1ccc2nc(-c3ccc(OS(=O)(=O)O)cc3)n(CCCCCCn3c(-c4ccc(OS(=O)(=O)O)cc4)nc4ccc(OC)cc4c3=O)c(=O)c2c1 | 35 | inactive | inactive | inactive | inactive | inactive | inactive | inactive |
| 96 | > 63 | > 63 | > 63 | > 63 | > 63 | > 63 | > 63 | O=c1c2ccccc2nc(-c2cccc(OS(=O)(=O)O)c2)n1CCCCCCn1c(-c2cccc(OS(=O)(=O)O)c2)nc2ccccc2c1=O | 53 | inactive | inactive | inactive | inactive | inactive | inactive | inactive |
| 92 | > 63 | > 63 | > 63 | > 63 | > 63 | > 63 | > 63 | O=c1c2ccccc2nc(-c2ccc(OS(=O)(=O)O)cc2)n1CCCCCn1c(-c2ccc(OS(=O)(=O)O)cc2)nc2ccccc2c1=O | 49 | inactive | inactive | inactive | inactive | inactive | inactive | inactive |
